Experimental data: ChEMBL document CHEMBL1132342, “Novel hypotensive agents from Verbesina caracasana. 6. Synthesis and pharmacology of caracasandiamide” (1999)
Where “and” joins values, the source holds several entries; their conditions need not be identical. Equal entries are not always repeated.

What was measured:
Rattus norvegicus [1] = test: Change in systolic blood pressure after iv administration of 400 ug/Kg compound (treatment with hexamethonium (5 mg/Kg, iv)in anesthetized rats; assay type: functional, Artery
In short: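 Urethane-anesthetized male Wistar rats, 6 per group, received iv doses of 200-1600 µg/kg (ratio 2.0) given alone or under a pretreatment. Pretreatments were continuous iv papaverine infusion (1 mg/kg/min), reserpine 5 mg/kg/day ip for 2 days, or hexamethonium 5 mg/kg iv. Peak changes in femoral arterial BP and HR were recorded; values are mean ± SE.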

Rattus norvegicus [2] = test: Change in systolic blood pressure after iv administration of 100 ug/Kg in anesthetized rats; assay type: functional, Artery
In short: (§1)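 Male Wistar rats (299 ± 3 g) were anesthetized with ethylurethane ip, tracheally cannulated and breathing spontaneously, at 37 °C, and stabilized for 60 min. Doses of 50-3200 µg/kg (ratio 2.0) in saline were injected by femoral vein, 50 µL each. Recordings: femoral arterial BP, electromagnetic abdominal-aortic flow, SV from integrated pulsatile flow, polygraphic RF. Peak changes, mean ± SE, n = 12 (n = 7 at 3200).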

Rattus norvegicus [3] = test: Change in heart rate after iv administration of 200 ug/Kg in anesthetized rats; assay type: functional
In short: (§2)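 Adult male Wistar rats under ip ethylurethane (10% w/v in saline, 1 mL/kg) with tracheal cannula and spontaneous breathing, kept at 37 °C. Arterial BP was recorded by femoral artery catheter; compound in saline (50 µL) was given via femoral vein at 50–3200 µg/kg, ratio 2.0. Peak change is given as mean ± SE, n = 12 (n = 7 at 3200 µg/kg).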

Rattus norvegicus [4] = test: Change in diastolic blood pressure after iv administration of 400 ug/Kg in the presence of noradrenaline (agonist) in anesthetized rats; assay type: functional, Artery
In short: (§3)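 Urethane-anesthetized male Wistar rats (16 rats, two equal groups) received 400 or 1600 µg/kg compound iv. Cardiovascular responses to iv agonist boluses (noradrenaline 1 µg/kg, acetylcholine 2.50 µg/kg, adrenaline, isoprenaline) were measured before and after compound dosing. Peak responses are given as mean ± SE; p < 0.05 versus control mean.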

Rattus norvegicus [5] = test: Change in systolic blood pressure after iv administration of 1600 ug/Kg in the presence of acetylcholine (agonist) in anesthetized rats; assay type: functional, Artery
Rattus norvegicus [6] = test: Change in mean aortic flow after iv administration of 200 ug/Kgin anesthetized rats; assay type: functional; in short: as §1
Rattus norvegicus [7] = test: Maximum rate of rise of the left ventricular isovolumetric pressure was measured after iv administration of 1600 ug/Kg in the presence of adrenaline (agonist) in anesthetized rats; assay type: functional, Heart left ventricle
In short: (§4)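 Anesthetized male Wistar rats, two groups of 8, received 400 or 1600 µg/kg iv. Before and after this dose, iv agonist challenges were given: noradrenaline 1 µg/kg, adrenaline, acetylcholine 2.50 µg/kg, or isoprenaline. Systolic/diastolic BP, heart rate and dP/dt responses were recorded before (control) and after dosing; significance was set at p < 0.05 versus control.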

Rattus norvegicus [8] = test: Change in respiratory frequency after iv administration of 100 ug/Kg in anesthetized rats; assay type: functional; in short: as §1
Rattus norvegicus [9] = test: Change in diastolic blood pressure after iv administration of 1600 ug/Kg in the presence of noradrenaline (agonist) in anesthetized rats; assay type: functional, Artery; in short: as §3
Rattus norvegicus [10] = test: Change in systolic blood pressure after iv administration of 400 ug/Kg in the presence of isoprenaline (agonist) in anesthetized rats; assay type: functional, Artery; in short: as §4
Rattus norvegicus [11] = test: Change in mean aortic flow after iv administration of 1600 ug/Kg in anesthetized rats; assay type: functional; in short: as §1
Rattus norvegicus [12] = test: Change in diastolic blood pressure after iv administration of 1600 ug/Kg in the presence of isoprenaline (agonist) in anesthetized rats; assay type: functional, Artery; in short: as §3
Rattus norvegicus [13] = test: Change in systolic blood pressure after iv administration of 1600 ug/Kg in the presence of isoprenaline (agonist) in anesthetized rats; assay type: functional, Artery
Rattus norvegicus [14] = test: Change in heart rate after iv administration of 400 ug/Kg in anesthetized rats; assay type: functional; in short: as §2
Rattus norvegicus [15] = test: Maximum rate of rise of the left ventricular isovolumetric pressure after iv administration of 800 ug/Kg compound (treatment with reserpine(5 mg/kg/day for 2 days, ip)in anesthetized rats; assay type: functional, Heart left ventricle
In short: (§5)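 Anesthetized rats, n = 6 per group, received iv doses of 200–1600 µg/kg (ratio 2.0) either alone (control) or under pretreatment: continuous iv papaverine infusion 1 mg/kg/min, reserpine 5 mg/kg/day ip for 2 days, or hexamethonium 5 mg/kg iv. Peak changes in BP, heart rate and dP/dt recorded; means ± SE, p < 0.05 versus control.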

Rattus norvegicus [16] = test: Change in heart rate after iv administration of 50 ug/Kg in anesthetized rats; assay type: functional; in short: as §1
Rattus norvegicus [17] = test: Change in diastolic blood pressure after iv administration of 400 ug/Kg in the presence of acetylcholine (agonist) in anesthetized rats; assay type: functional, Artery; in short: as §3
Rattus norvegicus [18] = test: Change in diastolic blood pressure after iv administration of 1600 ug/Kg compound (treatment with papaverine(1 mg/Kg/min, iv)in anesthetized rats; assay type: functional, Artery
In short: (§6)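 In anesthetized male Wistar rats, responses to iv compound (200–1600 µg/kg, ratio 2.0) were measured alone and under three pretreatments: continuous iv papaverine infusion (1 mg/kg/min), ip reserpine (5 mg/kg/day for 2 days), or iv hexamethonium (5 mg/kg). Peak changes are given as mean ± SE, n = 6 per group; p < 0.05 versus control.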

Rattus norvegicus [19] = test: Maximum rate of rise of the left ventricular isovolumetric pressure was measured after iv administration of 1600 ug/Kg in the presence of noradrenaline (agonist) in anesthetized rats; assay type: functional, Heart left ventricle; in short: as §4
Rattus norvegicus [20] = test: Change in diastolic blood pressure after iv administration of 400 ug/Kg in anesthetized rats; assay type: functional, Artery; in short: as §2
Rattus norvegicus [21] = test: Change in systolic blood pressure after iv administration of 1600 ug/Kg in anesthetized rats; assay type: functional, Artery; in short: as §1
Rattus norvegicus [22] = test: Change in diastolic blood pressure after iv administration of 1600 ug/Kg in anesthetized rats; assay type: functional, Artery; in short: as §2
Rattus norvegicus [23] = test: Change in respiratory frequency after iv administration of 400 ug/Kg in anesthetized rats; assay type: functional; in short: as §1
Rattus norvegicus [24] = test: Change in heart rate after iv administration of 1600 ug/Kg in the presence of adrenaline (agonist) in anesthetized rats; assay type: functional; in short: as §3
Rattus norvegicus [25] = test: Change in diastolic blood pressure after iv administration of 3200 ug/Kg in anesthetized rats; assay type: functional, Artery; in short: as §2
Rattus norvegicus [26] = test: Change in respiratory frequency after iv administration of 1600 ug/Kg in anesthetized rats; assay type: functional; in short: as §1
Rattus norvegicus [27] = test: Change in respiratory frequency after iv administration of 3200 ug/Kg in anesthetized rats; assay type: functional; in short: as §1
Rattus norvegicus [28] = test: Change in systolic blood pressure after iv administration of 800 ug/Kg compound (treatment with papaverine(1 mg/Kg/min, iv)in anesthetized rats; assay type: functional, Artery; in short: as §5
Rattus norvegicus [29] = test: Change in diastolic blood pressure after iv administration of 1600 ug/Kg compound (treatment with reserpine(5 mg/kg/day for 2 days, ip)in anesthetized rats; assay type: functional, Artery; in short: as §6

COc1ccc(C2C(c3ccc(OC)c(OC)c3)[C@H](C(=O)NCCCC/N=C(\N)NCC=C(C)C)[C@@H]2C(=O)NCCCC/N=C(\N)NCC=C(C)C)cc1OC (stereo partly drawn) [CARACASANDIAMIDE]
BP (Rattus norvegicus [1]): -41 mmHg
BP (Rattus norvegicus [2]): 12 mmHg
Change in BP (Rattus norvegicus [2]): 12%
Change in heart rate (Rattus norvegicus [3]): -4%
Heart rate (Rattus norvegicus [3]): -13 beats min-1
BP (Rattus norvegicus [4]): 15 mmHg
BP (Rattus norvegicus [5]): -38 mmHg
Mean aortic flow (Rattus norvegicus [6]): -14 mL/min
dP/dt (Rattus norvegicus [7]): 2739 mmHg s-1
Change in respiratory frequency (Rattus norvegicus [8]): 6 beats min-1 and 6%
BP (Rattus norvegicus [9]): 10 mmHg
BP (Rattus norvegicus [10]): -36 mmHg
Change in mean aortic flow (Rattus norvegicus [11]): -49%
Mean aortic flow (Rattus norvegicus [11]): -36 mL/min
BP (Rattus norvegicus [12]): -66 mmHg
BP (Rattus norvegicus [13]): -43 mmHg
Change in heart rate (Rattus norvegicus [14]): -4%
Heart rate (Rattus norvegicus [14]): -16 beats min-1
dP/dt (Rattus norvegicus [15]): 720 mmHg s-1
Change in heart rate (Rattus norvegicus [16]): -3%
Heart rate (Rattus norvegicus [16]): -9 beats min-1
BP (Rattus norvegicus [17]): -45 mmHg
BP (Rattus norvegicus [18]): -29 mmHg
dP/dt (Rattus norvegicus [19]): 2225 mmHg s-1
BP (Rattus norvegicus [20]): -17 mmHg
Change in BP (Rattus norvegicus [20]): -22%
BP (Rattus norvegicus [21]): -41 mmHg
Change in BP (Rattus norvegicus [21]): -39%
BP (Rattus norvegicus [22]): -43 mmHg
Change in BP (Rattus norvegicus [22]): -55%
Change in respiratory frequency (Rattus norvegicus [23]): -3 beats min-1 and -3%
Heart rate (Rattus norvegicus [24]): 7 beats min-1
BP (Rattus norvegicus [25]): -53 mmHg
Change in BP (Rattus norvegicus [25]): -68%
Change in respiratory frequency (Rattus norvegicus [26]): -61 beats min-1 and -64%
Change in respiratory frequency (Rattus norvegicus [27]): -67 beats min-1 and -70%
BP (Rattus norvegicus [28]): -22 mmHg
BP (Rattus norvegicus [29]): -15 mmHg
